As a reminder, the Ki is the equilibrium dissociation constant of an inhibitor or competing ligand from its target. Read a high Ki as weaker binding. The inhibition is the share of the control response that was lost under treatment. For orientation: IC50 means the point on the concentration scale where inhibition reaches its midpoint. A low value points to greater potency.

One assay is filed under the species Homo sapiens. The assay is described as follows: Selectivity for 12-hLO over 15-hLO1. The method in brief: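 Ratio of IC50 for 15-hLO-1 over IC50 for 12-hLO. Both come from the 234 nm conjugated-diene rate assay: 12-hLO with arachidonic acid at pH 8, 15-hLO-1 with linoleic acid at pH 7.5, 0.01% Triton X-100, 23 °C. IC50 taken from saturation-curve fits.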
Assay [1] addresses T1, Polyunsaturated fatty acid lipoxygenase ALOX15 (Homo sapiens, UniProt P16050).
T1 sequence (P16050 whole entry): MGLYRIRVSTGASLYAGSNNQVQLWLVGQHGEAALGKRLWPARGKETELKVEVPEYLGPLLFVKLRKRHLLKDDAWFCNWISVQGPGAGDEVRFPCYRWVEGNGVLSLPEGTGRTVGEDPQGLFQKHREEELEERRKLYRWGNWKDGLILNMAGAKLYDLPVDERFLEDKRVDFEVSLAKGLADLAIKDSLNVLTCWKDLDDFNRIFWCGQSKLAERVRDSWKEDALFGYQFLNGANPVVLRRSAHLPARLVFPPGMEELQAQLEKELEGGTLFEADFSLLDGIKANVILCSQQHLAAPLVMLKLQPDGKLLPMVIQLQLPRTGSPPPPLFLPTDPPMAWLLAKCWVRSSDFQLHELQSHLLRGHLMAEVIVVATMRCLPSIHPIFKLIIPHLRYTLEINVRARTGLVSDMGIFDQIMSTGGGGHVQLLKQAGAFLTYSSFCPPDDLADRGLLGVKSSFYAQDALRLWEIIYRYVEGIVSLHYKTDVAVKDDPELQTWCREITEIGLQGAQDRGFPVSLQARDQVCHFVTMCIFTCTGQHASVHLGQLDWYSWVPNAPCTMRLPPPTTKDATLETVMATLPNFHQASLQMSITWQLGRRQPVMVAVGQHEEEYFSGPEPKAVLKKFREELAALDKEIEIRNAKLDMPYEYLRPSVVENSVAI
The assay is described as follows: Inhibition of human 15-hLO1.

In assay [2] the target is T2, Polyunsaturated fatty acid lipoxygenase ALOX12 (Homo sapiens, UniProt P18054).
T2 sequence (P18054 whole entry): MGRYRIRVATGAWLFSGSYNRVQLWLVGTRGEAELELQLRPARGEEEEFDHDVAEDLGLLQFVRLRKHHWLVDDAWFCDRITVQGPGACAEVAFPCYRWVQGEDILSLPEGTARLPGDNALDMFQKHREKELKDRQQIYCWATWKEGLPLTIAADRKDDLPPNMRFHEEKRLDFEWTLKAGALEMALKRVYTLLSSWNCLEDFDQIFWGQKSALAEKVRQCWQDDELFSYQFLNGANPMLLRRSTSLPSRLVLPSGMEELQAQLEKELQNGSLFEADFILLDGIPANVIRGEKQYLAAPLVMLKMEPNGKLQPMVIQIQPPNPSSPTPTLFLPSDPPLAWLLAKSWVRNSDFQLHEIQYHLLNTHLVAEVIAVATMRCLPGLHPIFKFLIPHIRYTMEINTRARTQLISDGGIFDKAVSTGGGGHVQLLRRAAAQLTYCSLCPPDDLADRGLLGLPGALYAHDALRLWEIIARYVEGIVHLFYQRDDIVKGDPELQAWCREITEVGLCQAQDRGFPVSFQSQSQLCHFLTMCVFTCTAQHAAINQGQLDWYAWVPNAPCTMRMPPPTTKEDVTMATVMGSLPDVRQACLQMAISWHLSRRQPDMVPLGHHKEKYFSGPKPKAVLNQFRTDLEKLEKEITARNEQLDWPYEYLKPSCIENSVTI
The assay is described as follows: Inhibition of human 12-hLO. The method in brief:
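Rate from conjugated diene formation at 234 nm, room temperature (23 °C), stirred 2 mL reactions. 12-hLO (N-terminal His6-tagged, ~40 nM) with arachidonic acid in 25 mM Hepes pH 8, 0.01% Triton X-100. 15-hLO-1 (His6-tagged, ~40 nM) with linoleic acid, 15-hLO-2 (1 µM, SF9-expressed) with arachidonic acid, both in 25 mM Hepes pH 7.5, 0.01% Triton X-100. Rates at various inhibitor concentrations fit to saturation curve for IC50.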

Assay [3] concerns the target T3, Polyunsaturated fatty acid lipoxygenase ALOX12 (Homo sapiens) (UniProt P18054).
T3 sequence (whole entry): T2 sequence (P18054 whole entry)
The assay is described as follows: Inhibition of human 12-hLO at 10 uM by MI assay. In a few lines:
(§1)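 One-point manual continuous assay at 23 °C, stirred, following conjugated diene at 234 nm. 12-hLO (~40 nM, His6-tagged) with arachidonic acid in 25 mM Hepes pH 8, 0.01% Triton X-100. 15-hLO-1 (~40 nM) with linoleic acid in 25 mM Hepes pH 7.5, 0.01% Triton X-100. 10 µM inhibitor.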

In assay [4] the target is T3, Polyunsaturated fatty acid lipoxygenase ALOX12 (Homo sapiens). The assay is described as follows: Inhibition of human 12-hLO at 40 uM by HTP assay. The method in brief: (§2)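 384-well xylenol orange endpoint assay. 30 µM substrate (arachidonic acid for 12-hLO in 25 mM Hepes pH 8.0; linoleic acid for 15-hLO-1 in 25 mM HEPES pH 7.5), 0.1% Triton X-100. Inhibitor at 40 µM final from DMSO. Reactions started with ~40 nM enzyme and stopped at ~35% completion with 100 µM xylenol orange and 150 µM ferrous ammonium sulfate in 25 mM H2SO4. Read at 560 nm after 30 min dark shaking. Triplicate, normalised to no-enzyme and DMSO controls.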

Assay [5] has as its target T4, Polyunsaturated fatty acid lipoxygenase ALOX15 (Homo sapiens) (UniProt P16050).
T4 sequence (whole entry): T1 sequence (P16050 whole entry)
The assay is described as follows: Inhibition of human 15-hLO1 at 40 uM by HTP assay. In a few lines: as §2

For assay [6], the target named is T4, Polyunsaturated fatty acid lipoxygenase ALOX15 (Homo sapiens). The assay is described as follows: Inhibition of human 15-hLO1 at 10 uM by MI assay. In a few lines:
as §1

Structures are written as SMILES.

In the case of `C[C@H](NC(=O)[C@H](C[C@H](C)C(Cl)(Cl)Cl)N(C)C(=O)C[C@H](C)C(Cl)(Cl)Cl)c1nccs1` [DYSIDENIN], the Ratio Ki in the assay listed under Homo sapiens is 1. The Ki stood at 8 µM in assay [1] and 9 µM in assay [2].
Turning to `Oc1cccc2ccc(SSc3ccc4cccc(O)c4n3)nc12`, the inhibition in assay [3] was 0%; in assay [4], 71%; in assay [5], 39%; in assay [6], 0%.
For the compound `COc1c(O)cc2oc3cc(O)c(CC=C(C)C)c(O)c3c(=O)c2c1CC=C(C)C` [MANGOSTIN], the inhibition in assay [3] worked out at 100%; in assay [4], 47%; in assay [5], 12%; in assay [6], 36%. It took 0.58 µM to reach half-maximal inhibition in assay [2] (IC50).
`C[C@H](c1nccs1)N(C)C(=O)[C@H](C[C@H](C)C(Cl)(Cl)Cl)NC(=O)C[C@H](C)C(Cl)(Cl)Cl` [NEODYSIDENIN]: in assay [2], the IC50 is over 100 µM and the Ki stood at 17 µM.
`O=C(O)c1cc(C(=O)C(=O)c2cc(C(=O)O)c(O)c3ccccc23)c2ccccc2c1O`: the inhibition in assay [3] was 88%; in assay [4], 46%; in assay [5], 0%; in assay [6], 0%. For the same compound, half-maximal inhibition in assay [2] (IC50) required 0.15 µM.
On to `Oc1c(Cl)cc(C(c2cc(Cl)c(O)c(Cl)c2)C(c2cc(Cl)c(O)c(Cl)c2)c2cc(Cl)c(O)c(Cl)c2)cc1Cl`, for which the inhibition is 100% in assay [3], 70% in assay [4], 37% in assay [5] and 36% in assay [6]. The compound also had an IC50 in assay [2] of 0.21 µM.

The values above are taken from ChEMBL document CHEMBL1137481, “Discovery of platelet-type 12-human lipoxygenase selective inhibitors by high-throughput screening of structurally diverse libraries” (Bioorg Med Chem, 2007).
